Data: PMC6004563 (ACS Medicinal Chemistry Letters, 2018)
One block for each molecule: values may come before it.

What was measured:
[1] = target: T1, pre-let-7d−Lin28 interaction (Mus musculus, UniProt Q8K3Y3); test: electrophoretic mobility shift assay; type: binding, murine; conditions: pre-let-7d with Lin28, dose response
T1 sequence (Q8K3Y3 2-209): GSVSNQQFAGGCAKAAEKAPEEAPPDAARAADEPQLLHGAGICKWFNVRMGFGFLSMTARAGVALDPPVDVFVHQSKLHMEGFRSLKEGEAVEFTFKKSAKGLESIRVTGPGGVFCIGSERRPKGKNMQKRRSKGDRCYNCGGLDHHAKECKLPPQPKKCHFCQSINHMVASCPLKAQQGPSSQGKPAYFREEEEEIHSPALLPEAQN

biotinylated pre-let-7d = test: SPR binding to biotinylated pre-let-7d; conditions: 100, 50, 25, 12.5 and 6.25 µM
[2] = target: Dicer-mediated pre-let-7d maturation (Homo sapiens, UniProt Q9UPY3); test: Selectivity: Dicer-mediated pre-let-7d maturation; type: biochemical; conditions: compound at 100 µM
[3] = target: eIF4E−4E-BP1 protein-protein interaction (Homo sapiens, UniProt P06730); test: Selectivity: cat-ELCCA of the eIF4E−4E-BP1 protein-protein interaction; type: binding; conditions: compound at 100 µM
[4] = target: T2, pre-let-7d–Lin28A interaction (Mus musculus, UniProt Q8K3Y3); test: cat-ELCCA of the pre-let-7d–Lin28A interaction; type: binding, murine
T2 sequence (Q8K3Y3 2-209): T1 sequence (Q8K3Y3 2-209)
How it was run: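 Murine Lin28A, expressed as an N-terminal HaloTag fusion and biotin-labelled, was immobilised in streptavidin-coated wells. Wells were then incubated with pre-let-7d bearing a 5′-trans-cyclooctene click handle. Bound RNA was detected by click reaction with methyltetrazine-labelled HRP, then HRP substrate, with chemiluminescence as read-out. Washing steps were included.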

[5] = target: T3, HaloTag-mLin28A (biotinylated) (Mus musculus, UniProt Q8K3Y3 1-209); test: cat-ELCCA
T3 sequence: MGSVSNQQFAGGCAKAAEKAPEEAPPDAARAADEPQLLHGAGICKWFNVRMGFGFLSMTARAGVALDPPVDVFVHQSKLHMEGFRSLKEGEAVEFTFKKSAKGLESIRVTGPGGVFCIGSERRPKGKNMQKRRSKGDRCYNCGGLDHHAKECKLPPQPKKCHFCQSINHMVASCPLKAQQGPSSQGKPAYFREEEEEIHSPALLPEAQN

Sequence of eIF4E−4E-BP1 protein-protein interaction (P06730 whole entry): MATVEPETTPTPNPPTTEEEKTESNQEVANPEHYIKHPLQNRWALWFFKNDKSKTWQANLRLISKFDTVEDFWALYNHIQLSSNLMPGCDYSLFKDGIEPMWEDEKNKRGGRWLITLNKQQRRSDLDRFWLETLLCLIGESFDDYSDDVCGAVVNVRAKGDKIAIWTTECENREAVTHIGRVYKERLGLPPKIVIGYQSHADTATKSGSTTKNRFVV
Sequence of Dicer-mediated pre-let-7d maturation (Q9UPY3 whole entry): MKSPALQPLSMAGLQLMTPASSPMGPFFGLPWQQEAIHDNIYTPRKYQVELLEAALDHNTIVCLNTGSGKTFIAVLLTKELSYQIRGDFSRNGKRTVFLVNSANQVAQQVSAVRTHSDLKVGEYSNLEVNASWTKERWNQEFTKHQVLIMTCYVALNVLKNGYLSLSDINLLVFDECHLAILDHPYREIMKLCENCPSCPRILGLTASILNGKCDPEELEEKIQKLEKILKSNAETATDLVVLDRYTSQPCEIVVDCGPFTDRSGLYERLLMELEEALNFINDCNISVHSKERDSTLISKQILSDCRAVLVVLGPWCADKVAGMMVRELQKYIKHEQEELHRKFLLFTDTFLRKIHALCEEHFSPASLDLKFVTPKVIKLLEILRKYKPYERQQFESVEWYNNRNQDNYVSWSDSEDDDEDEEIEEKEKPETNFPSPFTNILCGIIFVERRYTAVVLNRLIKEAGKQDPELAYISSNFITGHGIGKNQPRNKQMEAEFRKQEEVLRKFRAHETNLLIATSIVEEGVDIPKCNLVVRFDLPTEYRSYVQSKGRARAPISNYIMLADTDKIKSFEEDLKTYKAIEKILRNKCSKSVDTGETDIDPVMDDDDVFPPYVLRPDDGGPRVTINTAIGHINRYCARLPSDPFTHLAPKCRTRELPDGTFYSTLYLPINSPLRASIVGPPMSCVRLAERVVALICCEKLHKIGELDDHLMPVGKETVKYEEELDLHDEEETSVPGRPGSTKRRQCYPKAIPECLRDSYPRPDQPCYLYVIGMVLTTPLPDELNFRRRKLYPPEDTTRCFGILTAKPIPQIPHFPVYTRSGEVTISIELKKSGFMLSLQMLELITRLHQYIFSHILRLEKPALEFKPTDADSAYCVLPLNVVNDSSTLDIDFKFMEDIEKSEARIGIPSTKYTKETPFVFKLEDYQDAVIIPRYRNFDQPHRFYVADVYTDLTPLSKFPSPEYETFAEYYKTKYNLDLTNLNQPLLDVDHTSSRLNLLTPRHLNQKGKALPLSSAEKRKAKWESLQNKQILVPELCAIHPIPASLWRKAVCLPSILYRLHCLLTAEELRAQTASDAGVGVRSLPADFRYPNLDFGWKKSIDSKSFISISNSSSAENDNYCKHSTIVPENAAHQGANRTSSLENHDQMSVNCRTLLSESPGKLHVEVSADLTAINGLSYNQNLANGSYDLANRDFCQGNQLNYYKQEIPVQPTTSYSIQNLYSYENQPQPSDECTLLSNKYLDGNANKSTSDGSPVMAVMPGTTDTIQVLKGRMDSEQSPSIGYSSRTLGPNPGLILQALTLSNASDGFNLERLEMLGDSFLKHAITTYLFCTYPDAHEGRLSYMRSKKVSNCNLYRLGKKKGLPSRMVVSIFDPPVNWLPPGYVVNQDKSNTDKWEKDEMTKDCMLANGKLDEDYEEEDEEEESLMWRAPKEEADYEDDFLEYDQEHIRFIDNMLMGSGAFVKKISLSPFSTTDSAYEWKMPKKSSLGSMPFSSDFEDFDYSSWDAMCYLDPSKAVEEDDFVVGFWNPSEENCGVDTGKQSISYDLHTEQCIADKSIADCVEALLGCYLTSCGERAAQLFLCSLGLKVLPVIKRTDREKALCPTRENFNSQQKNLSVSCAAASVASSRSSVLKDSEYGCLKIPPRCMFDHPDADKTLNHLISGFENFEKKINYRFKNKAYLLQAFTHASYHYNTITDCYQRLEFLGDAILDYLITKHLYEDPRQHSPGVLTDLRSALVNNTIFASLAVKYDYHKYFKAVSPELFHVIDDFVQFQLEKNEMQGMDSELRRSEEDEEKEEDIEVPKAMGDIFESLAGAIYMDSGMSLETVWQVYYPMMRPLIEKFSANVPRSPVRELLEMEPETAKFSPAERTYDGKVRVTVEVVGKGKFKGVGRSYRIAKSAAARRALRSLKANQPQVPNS

Molecule: O=S(=O)(Nc1cccc(NS(=O)(=O)c2ccccc2)c1)c1ccccc1 [Compound 4, N,N′-(1,3-phenylene)dibenzenesulfonamide]
activity (inhibition of pre-let-7d–Lin28A) [4]: inactive

Molecule: O=S(=O)(c1ccccc1)N1CCN(S(=O)(=O)c2ccccc2)c2ccccc21 [Compound 5]
activity (inhibition of pre-let-7d–Lin28A) [4]: inactive

Molecule: O=C(Nc1ccccc1NC(=O)c1ccccc1)c1ccccc1 [Compound 6]
activity (inhibition of pre-let-7d–Lin28A) [4]: inactive

Molecule: Nc1ccccc1NS(=O)(=O)c1ccccc1 [Compound 3]
activity (inhibition of pre-let-7d–Lin28A) [4]: inactive

B1: 5'-TCO-pre-let-7d (structured_RNA)
RNA: AGAGGUAGUAGGUUGCAUAGUUUUAGGGCAGGGAUUUUGCCCACAAGGAGGUAACUAUACGACCUGCUGCCUUUCU
modifications: 5'-phosphate pentylamine (N5) linked to TCO-PEG4
Kd [5]: 106 nM

Further lines, results first:

activity in EMSA [1]: concentration-responsive activity | binding to pre-let-7d (SPR) (biotinylated pre-let-7d): not pre-let-7d | inhibition of Dicer-mediated pre-let-7d maturation [2]: insignificant inhibition | inhibition of cat-ELCCA-based PPI assay [3]: insignificant inhibition
Molecule: Cc1ccc(S(=O)(=O)Nc2ccc(C)cc2NS(=O)(=O)c2cccc(C(F)(F)F)c2)cc1 [CCG-234459]

activity in EMSA [1]: concentration-responsive activity | binding to pre-let-7d (SPR) (biotinylated pre-let-7d): not pre-let-7d | inhibition of Dicer-mediated pre-let-7d maturation [2]: insignificant inhibition | inhibition of cat-ELCCA-based PPI assay [3]: insignificant inhibition
Molecule: Cc1ccc(S(=O)(=O)Nc2ccc(F)cc2NS(=O)(=O)c2ccc(C)cc2)cc1 [CCG-233094]
